Measurements from ChEMBL document CHEMBL2202989, “New adamantane phenylalkylamines with σ-receptor binding affinity and anticancer activity, associated with putative antagonism of neuropathic pain” (J Med Chem, 2012).

Key:
Type in all cases: functional
BXPC-3 [1] = assay: Cell cycle arrest in human BxPC3 cells assessed as accumulation at S phase at 50 uM after 24 hrs using propidium iodide staining by FACS analysis (reference value: 33 %)
Summary of the method: (§1)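 Cells were plated 24 h before treatment and exposed for 24 h at final 0.5, 5, 15 and 50 μM in 0.5% DMSO, against vehicle-treated controls. Cells were then trypsinised and fixed in cold ethanol for 3 h at 4 °C. They were stained in a mix of RNase (200 μg/mL) and PI (1 mg/mL) for 45 min at room temperature in the dark. Flow cytometry used 488 nm excitation and 10 000 gated cells. Phase percentages were assigned from DNA content.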

IGROV-1 [2] = assay: Cell cycle arrest in human IGROV1 cells assessed as accumulation at S phase at 0.5 uM after 24 hrs using propidium iodide staining by FACS analysis (reference value: 29 %)
PC-3 [3] = assay: Induction of apoptosis in human PC3 cells assessed as late apoptosis at 15 uM using annexin V/7-AAD by FACS analysis (reference value: 3 %)
Summary of the method: (§2)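 Cells plated 24 h before treatment, then exposed 24 h to 0.5, 5, 15 or 50 μM compound (final DMSO 0.5%); vehicle controls included. Cells scraped and stained with annexin V-FITC and 7-AAD for 15 min on ice in the dark. Flow cytometry with 488 nm excitation, 10,000 gated cells. Early apoptosis was annexin V+/7-AAD−, late was annexin V+/7-AAD+.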

OVCAR-5 [4] = assay: Antitumor activity against human OVCAR5 cells xenografted in SCID mouse assessed as tumor growth inhibition at 55 mg/kg, ip administered 5 consecutive days in a week for two cycles measured after 2 cycles relative to control; conditions: OVCAR-5, ip, route intraperitoneal, read-out: TGI
Summary of the method: (§3)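 SCID mice carried OVCAR5 xenografts (10^6 cells per inoculum), 16 mice (32 tumors) per group, with ip dosing in 5% Tween 80 from a tumor volume of about 100 mm3. Caliper volume was measured twice weekly and %ΔT/ΔC derived. At termination, primary tumors were weighed and secondary metastases were scored at axillary and bone sites (n = 7−8). Two-tailed t test.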

PC-3 [5] = assay: Induction of apoptosis in human PC3 cells assessed as early apoptosis at 0.5 uM using annexin V/7-AAD by FACS analysis (reference value: 5 %)
BXPC-3 [6] = assay: Induction of apoptosis in human BxPC3 cells assessed as early apoptosis at 5 uM using annexin V/7-AAD by FACS analysis (reference value: 9 %)
BXPC-3 [7] = assay: Induction of apoptosis in human BxPC3 cells assessed as cleaved caspase3 containing cells at 15 uM by antibody-based FACS analysis (reference value: 8.2 %)
IGROV-1 [8] = assay: Induction of apoptosis in human IGROV1 cells assessed as healthy cells at 15 uM using annexin V/7-AAD by FACS analysis (reference value: 86 %)
IGROV-1 [9] = assay: Cell cycle arrest in human IGROV1 cells assessed as accumulation at G2 phase at 5 uM after 24 hrs using propidium iodide staining by FACS analysis (reference value: 19 %)
PC-3 [10] = assay: Induction of apoptosis in human PC3 cells assessed as early apoptosis at 15 uM using annexin V/7-AAD by FACS analysis (reference value: 5 %)
PC-3 [11] = assay: Induction of apoptosis in human PC3 cells assessed as total apoptotic death at 15 uM using annexin V/7-AAD by FACS analysis (reference value: 8 %); summary of the method: as §2
IGROV-1 [12] = assay: Cell cycle arrest in human IGROV1 cells assessed as accumulation at >G2/M phase at 50 uM after 24 hrs using propidium iodide staining by FACS analysis (reference value: 21 %); summary of the method: as §1
PC-3 [13] = assay: Cell cycle arrest in human PC3 cells assessed as accumulation at G1 phase at 0.5 uM after 24 hrs using propidium iodide staining by FACS analysis (reference value: 36 %)
PC-3 [14] = assay: Cell cycle arrest in human PC3 cells assessed as accumulation at G1 phase at 5 uM after 24 hrs using propidium iodide staining by FACS analysis (reference value: 36 %)
IGROV-1 [15] = assay: Cell cycle arrest in human IGROV1 cells assessed as accumulation at sub G1 phase at 50 uM after 24 hrs using propidium iodide staining by FACS analysis (reference value: 4 %)
PC-3 [16] = assay: Induction of apoptosis in human PC3 cells assessed as late apoptosis at 50 uM using annexin V/7-AAD by FACS analysis (reference value: 3 %)
PC-3 [17] = assay: Antitumor activity against human PC3 cells xenografted in SCID mouse assessed as primary tumor occurrence at 55 mg/kg, ip administered 5 consecutive days in a week for two cycles measured after 2 cycles relative to control; conditions: route intraperitoneal
Summary of the method: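 PC3 xenografts were grown in SCID mice (10^6 cells per inoculum), 14 mice (28 tumors) per group, dosed ip from about 100 mm3. The test agent was given in 5% Tween 80; paclitaxel was given in Cremophor diluted in saline, with a vehicle of 1:1 ethanol/Cremophor diluted 1:3 in saline. Volume and %ΔT/ΔC were derived from caliper readings twice weekly. Occurrence of primary tumors and of axillary and bone metastases was scored (n = 7). Two-tailed t test.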

IGROV-1 [18] = assay: Induction of apoptosis in human IGROV1 cells assessed as healthy cells at 50 uM using annexin V/7-AAD by FACS analysis (reference value: 86 %)
IGROV-1 [19] = assay: Growth inhibition of human IGROV1 cells after 48 hrs by SRB assay; conditions: IGROV-1, 48 h
Summary of the method: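 Cells grown in RPMI 1640 with 5% heat-inactivated FCS, 2 mM L-glutamine and antibiotics, 37 °C, 5% CO2. Seeded at 3500–30000 cells/well and left 24 h before dosing. DMSO solutions added at 10-fold dilutions from 100 to 0.01 μM for 48 h. Cells TCA-fixed and SRB-stained, absorbance read at 540 nm; GI50 derived against the time-zero plate.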

OVCAR-5 [20] = assay: Antitumor activity against human OVCAR5 cells xenografted in SCID mouse assessed as bone metastasis at 55 mg/kg, ip administered 5 consecutive days in a week for two cycles measured after 2 cycles relative to control; conditions: OVCAR-5, ip, route intraperitoneal, read-out: TGI; summary of the method: as §3
BXPC-3 [21] = assay: Cell cycle arrest in human BxPC3 cells assessed as accumulation at sub G1 phase at 15 uM after 24 hrs using propidium iodide staining by FACS analysis (reference value: 9 %); summary of the method: as §1
BXPC-3 [22] = assay: Cell cycle arrest in human BxPC3 cells assessed as accumulation at S phase at 5 uM after 24 hrs using propidium iodide staining by FACS analysis (reference value: 33 %); summary of the method: as §1
IGROV-1 [23] = assay: Induction of apoptosis in human IGROV1 cells assessed as total apoptotic death at 0.5 uM using annexin V/7-AAD by FACS analysis (reference value: 13 %); summary of the method: as §2
PC-3 [24] = assay: Cell cycle arrest in human PC3 cells assessed as accumulation at S phase at 15 uM after 24 hrs using propidium iodide staining by FACS analysis (reference value: 42 %)
BXPC-3 [25] = assay: Cell cycle arrest in human BxPC3 cells assessed as accumulation at S phase at 15 uM after 24 hrs using propidium iodide staining by FACS analysis (reference value: 33 %); summary of the method: as §1
BXPC-3 [26] = assay: Induction of apoptosis in human BxPC3 cells assessed as healthy cells at 15 uM using annexin V/7-AAD by FACS analysis (reference value: 79 %)

## CN1CCN(CCCc2ccc(C(c3ccccc3)C34CC5CC(CC(C5)C3)C4)cc2)CC1 (stereo not drawn)
BXPC-3 [1]
  Activity: 33%
IGROV-1 [2]
  Activity: 26%
PC-3 [3]
  Activity: 7%
OVCAR-5 [4]
  inhibition in vivo at 55 mg/kg: 44.5%
PC-3 [5]
  Activity: 3%
BXPC-3 [6]
  Activity: 11%
BXPC-3 [7]
  Activity: 17.5%
IGROV-1 [8]
  Activity: 35%
IGROV-1 [9]
  Activity: 21%
PC-3 [10]
  Activity: 9%
PC-3 [11]
  Activity: 16%
IGROV-1 [12]
  Activity: 15%
PC-3 [13]
  Activity: 34%
PC-3 [14]
  Activity: 36%
IGROV-1 [15]
  Activity: 18%
PC-3 [16]
  Activity: 9%
PC-3 [17]
  Activity: 100%
IGROV-1 [18]
  Activity: 26%
IGROV-1 [19]
  GI50: 4.54 µM
  TGI: 11.9 µM
IGROV-1 [19]; read-out: LC50 (the source's name)
  CC50: 0.0748 µM
OVCAR-5 [20]
  inhibition in vivo at 55 mg/kg: 25%
BXPC-3 [21]
  Activity: 24%
BXPC-3 [22]
  Activity: 23%
IGROV-1 [23]
  Activity: 11%
PC-3 [24]
  Activity: 31%
BXPC-3 [25]
  Activity: 27%
BXPC-3 [26]
  Activity: 35%
